# Shown are actives, neighbours in structure and some others; about 2.1% of the full set was active somewhere.
# CAL PDZ FP-1 – CAL PDZ peptide-binding inhibitors, primary screen, biochemical, fluorescence polarization, Cer-tagged CAL PDZ, HTS | Golgi-associated PDZ and coiled-coil motif-containing protein (Homo sapiens), Q9HD26 | purified CAL PDZ, TMR-peptide fluorescence polarization, 1 h | inhibition, % at 20 µM | AID 504414, 2011 | hit rate 0.02% among 330,000;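 active = highest replicate inhibition of at least 40%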;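 also: plate controls were DMSO neutral control wells for no effect and unlabeled competitor peptide control wells for full effect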
#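 System: tagged CAL PDZ domain. Schedule: 1 h room-temperature incubation prior to read. Signal: fluorescence polarization (mP). Measure: percent inhibition from loss of millipolarization.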
# SR-BI DiI-HDL act – activators of SR-BI mediated DiI-HDL uptake, primary screen, ldlA[mSR-BI] CHO cells, DiI fluorescence | 3 h; 100 = double the neutral-control signal | activation, % at 12.5 µM | hit rate 0.096% among 320,000;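 active = mean replicate activation of at least 60% and every replicate at or above 60%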;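 also: 0% = median plate neutral-control signal and 100% = twice that signal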
#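 Material – SR-BI-overexpressing, LDLR-lacking CHO cells · Medium – BSA-supplemented, HEPES-buffered Ham's F12, pH 7.4 · Doses – single concentration · Times – compound with DiI-HDL co-incubation, 3 h at 37 °C · Measured by – bottom-read fluorescence, 550/595 nm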
# ARNT-TACC3 inh – disruptors of ARNT/TACC3 protein interaction, primary screen, biochemical, AlphaScreen, single concentration | hit rate 0.66% among 390,000 | AlphaScreen His-ARNT PAS-B/GST-TACC3 binding, luminescence; TACC3 fragment carries E629A point mutation | Transforming acidic coiled-coil-containing protein 3 (Homo sapiens), Q9Y6A5 | inhibition, % at 9.99 µM;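 active = mean inhibition of replicates at least 50% and at least half of replicates each reaching 50%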;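 also: 0% = complete ARNT plus TACC3 wells and 100% = ARNT alone without TACC3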
# CAL PDZ FP-2 – untagged CAL PDZ binding inhibitors, primary screen, biochemical, fluorescence polarization, HTS | purified CAL PDZ, TMR-peptide fluorescence polarization, 1 h | inhibition, % at 24.9 µM | hit rate 0.92% among 300,000 | AID 602252, 2012;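 active = mean inhibition of at least 30% with at least half of replicates also reaching 30%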;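 also: 0% = DMSO neutral control and 100% = excess unlabeled competitor peptide PRC23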
# miR-122 sensor – miR-122 Renilla sensor signal increase in Huh7, primary screen, miR-122 inhibitor project, cell-based, single point, plate reader; hit rate 0.3% among 340,000; Huh7 miR-122 Renilla luciferase sensor, 48 h; neutral wells = 0, positive control = 100; AID 602342, 2012; activation (reporter increase), % at 12.5 µM;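 active = mean replicate activation score at least 90 and every replicate individually at or above 90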;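 also: higher luciferase means less miR-122 activity so hits act as miR-122 inhibitors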
# SR-BI DiI inh – inhibitors of SR-BI mediated HDL lipid uptake, primary screen, ldlA[mSR-BI] cells, fluorescence, single point; Scavenger receptor class B member 1 (Mus musculus), Q61009; ldlA[mSR-BI] CHO cells, DiI-HDL uptake fluorescence, 3 h; inhibition, % at 12.5 µM; hit rate 0.96% among 320,000;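 active = mean replicate inhibition of at least 70% and a set share of replicates each scoring 70 or more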;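 also: 0% = median of neutral control wells and 100% = median of positive control wells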
# Target sequence (Q61009 whole entry, looked up): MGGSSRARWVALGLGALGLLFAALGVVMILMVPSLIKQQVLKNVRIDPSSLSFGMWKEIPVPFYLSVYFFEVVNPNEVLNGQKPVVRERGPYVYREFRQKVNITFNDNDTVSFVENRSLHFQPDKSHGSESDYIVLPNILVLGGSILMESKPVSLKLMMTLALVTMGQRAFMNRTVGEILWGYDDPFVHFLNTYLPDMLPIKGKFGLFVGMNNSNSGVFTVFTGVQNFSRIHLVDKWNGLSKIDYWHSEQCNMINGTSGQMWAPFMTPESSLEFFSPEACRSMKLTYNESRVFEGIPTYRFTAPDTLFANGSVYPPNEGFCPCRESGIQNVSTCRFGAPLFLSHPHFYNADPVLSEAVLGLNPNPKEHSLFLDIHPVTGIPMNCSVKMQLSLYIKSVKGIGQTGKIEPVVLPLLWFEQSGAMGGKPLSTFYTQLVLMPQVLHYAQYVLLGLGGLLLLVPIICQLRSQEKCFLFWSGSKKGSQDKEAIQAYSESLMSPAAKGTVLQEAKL
# An asterisk follows results filed as active; / = no result given; [ ] = another dose, or the depositor's remark.
SMILES,CAL PDZ FP-1,SR-BI DiI-HDL act,ARNT-TACC3 inh,CAL PDZ FP-2,miR-122 sensor,SR-BI DiI inh
O=C(Nc1nnc(-c2ccco2)o1)c1ccc(S(=O)(=O)N2CCCC2)cc1,0,2,45,0,/,-2
Cc1ccc(NC(=O)C(=O)c2c(-c3ccccc3)cc3ccccn23)cc1S(=O)(=O)N1CCOCC1,-3,-39,6,-1,247*,39
COCCNC(=O)C[C@H]1CC[C@H]2[C@@H](COc3ccc(NC(=O)CC(F)(F)F)cc3C(=O)N2C)O1,/,/,/,/,36[16.7 µM],/
O=C(N/N=C/c1c[nH]c2ccccc12)c1cc(-c2ccc(-c3ccccc3)cc2)n[nH]1,-2,-94,-12,-3,-14,94*
COc1ccc(C(=O)Nc2ccccc2N2CCN(C(=O)c3ccccc3)CC2)cc1Br,-2,-86,-2,11,-5,86*
COc1ccc(Nc2nc(N3CCN(C)CC3)nc3ccccc23)c(OC)c1,2,-12,3,53*,/,12
CCCNC(=O)Nc1ccc2c(c1)C(=O)N(C)C[C@@H](OC)[C@@H](C)CN(Cc1ccccn1)[C@H](C)CO2,/,/,5,/,5[16.7 µM],/
C[C@H](CO)N1C[C@H](C)[C@H](CN(C)S(=O)(=O)c2ccccc2)Oc2ncc(-c3cccc(F)c3)cc2C1=O,/,/,-4,/,1[16.7 µM],/
COc1ccccc1NC(=O)NCCCN1CCN(c2cccc(Cl)c2)CC1,-2,-69,48*,-4,/,69
COc1ccc(S(=O)(=O)N(C)C[C@H]2OCCCC[C@@H](C)Oc3ccc(NS(=O)(=O)c4ccccc4)cc3C(=O)N([C@@H](C)CO)C[C@H]2C)cc1,/,/,1,/,-6[16.7 µM],/
CCCNC(=O)N1[C@H](CO)[C@@H](c2ccccc2)[C@H]1CNC(=O)c1ccc(F)cc1,/,/,0,/,0[16.7 µM],/
C#Cc1ccc([C@H]2C=C(C(=O)N3CCN(Cc4ccccc4)CC3)O[C@@H](OCc3ccc(CO)cc3)C2)cc1,0,15,4,-3,-2,-15
Cc1sc2nc(COC(=O)c3cccc(OC(F)F)c3)[nH]c(=O)c2c1C,0,-4,-7,56*,9,4
COc1ccccc1NC(=S)NNC(=O)c1nn(C)cc1Cl,-2,-1,57*,4,5,1
O=C(CCCN1C(=O)c2ccccc2C1=O)NCCCn1ccnc1,0,13,3,49*,-6,-13
Cc1cccc(/C=N/NC(=O)Cc2ccc(Cl)cc2)c1O,-1,-6,-2,/,-2,6
O=C(c1ccccn1)N1CC[C@H]2[C@H](CO)Nc3ccc(Br)cc3[C@H]21,/,/,9,/,2[16.7 µM],/
CC(=O)NC(c1cc(F)c2cccnc2c1O)C1CC1 (stereo not drawn),2,12,40*,-2,-13,-12
O=C(Nc1ccccc1)OC1CCC2CC1CCC2OC(=O)Nc1ccccc1 (stereo not drawn),-1,-46,-6,32*,-2,46
COC(=O)c1ccc(CSc2nnc3nc(C)cc(C)n23)cc1,-1,2,0,33*,/,-2
C[C@@H]1CCCCO[C@H](CN(C)C(=O)Cc2ccccc2)[C@@H](C)CN([C@H](C)CO)C(=O)c2cc(NS(=O)(=O)c3ccc(Cl)cc3)ccc2O1,/,/,/,/,4[16.7 µM],/
CCOc1ccc2ccccc2c1/C=N\NC(=O)c1ccc([N+](=O)[O-])cc1,10,-78,15,10,6,78*
COCCNC(=O)CSc1nc2ccccc2c(=O)n1CC1CCCO1 (stereo not drawn),-2,/,-8,1,286*,/
COc1ccc(C(C)=O)cc1COC(=O)c1ccc(C)c(S(=O)(=O)N2CCOCC2)c1,-1,-70,-4,-2,/,70*
CCCC(=O)Nc1ccc2c(c1)C(=O)N(C)[C@H]1CC[C@H](CC(=O)NCc3ccccc3Cl)O[C@H]1CO2,/,/,2,/,38[16.7 µM],/
SMILES,CAL PDZ FP-1,SR-BI DiI-HDL act,ARNT-TACC3 inh,CAL PDZ FP-2,miR-122 sensor,SR-BI DiI inh
CC1=NN(C(=O)c2ccc(Br)cc2)C(O)(C(F)(F)OC(F)(F)F)C1 (stereo not drawn),0,-78,-10,-3,-6,78*
CCCCNc1c(-c2ccc(OC)c(Sc3ccc(OC)cc3)c2)nc2ccccn12,1,-59,/,-2,11,59
CCCC(O)(c1ccc(Cl)cc1)C(CN1CCOCC1)c1ccc(Cl)cc1 (stereo not drawn),/,-79,-9,-1,3,79*
COc1ccc(C(=O)NCc2nnc(SCC(=O)Nc3ccccc3F)o2)cc1,-1,21,-26,-1,1,-21
Cc1cc(Br)c(OCc2ccc(C(=O)N/N=C/c3ccc[nH]3)cc2)c(Br)c1,1,-91,-1,12,-22,91*
CCCC#Cc1cnc2c(c1)C(=O)N([C@H](C)CO)C[C@H](C)[C@@H](CN(C)C(=O)C1CCCCC1)O2,/,/,/,/,13[16.7 µM],/
Cc1nc(NC(=O)/C=C/c2ccccc2)sc1C(=O)NCCO,-1,-45,-3,/,0,45
COC(=O)C[C@@H]1CC[C@H]2[C@H](COc3ccc(NC(=O)C4CCOCC4)cc3C(=O)N2C)O1,/,/,/,/,50[16.7 µM],/
CO[C@@H]1CN(C)C(=O)c2ccc(NC(=O)c3ccc4c(c3)OCO4)cc2OC[C@H](C)N(CC2CC2)C[C@@H]1C,/,/,7,/,/,/
CCOC(=O)c1c(-c2ccccc2)csc1NC(=O)/C(C#N)=C\c1ccc(O)c(OC)c1,1,-85,-2,-1,/,85*
CN(C)C(=O)c1ccc(-c2ccc3c(c2)[C@H]2[C@H](CCN2C(=O)C2CCOCC2)[C@@H](CO)N3C)cc1,/,/,-5,/,-11[16.7 µM],/
C/C=C/c1ccc2c(c1)O[C@@H](CN(C)C(=O)c1cccc(F)c1)[C@@H](C)CN([C@H](C)CO)S2(=O)=O,/,/,6,/,27[16.7 µM],/
CN1CCN(CC(=O)NN2CC(=O)N(c3ccc(F)cc3)CC2=O)CC1,0,0,-1,52*,/,0
O=C(C[C@@H]1CC[C@@H](NS(=O)(=O)c2ccc(F)cc2)[C@H](CO)O1)NC1CCC1,/,/,-6,/,/,/
Cc1cccc(OCC(=O)N2CCCc3ccccc32)c1,11,20,3,71*,/,-20
COc1ccc2nc(/N=C/c3c(C)[nH]n(-c4ccc(C)cc4C)c3=O)sc2c1,-1,18,66*,2,10,-18

# Compound activity from PubChem BioAssay.
